Screening results (PubChem BioAssay)
Hits are enriched below; roughly 27% of the tested compounds scored in any of these assays.
CYP2C19 inhib: blocks human cytochrome P450 2C19. 96,000 compounds, 21% hits. inhibition, % at 5 µM. CYP2C19 Supersomes, luciferin-H EGE luminescence, 30 min;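 active = CYP2C19 inhibition above a set limit at 5 µM in the primary screen, cut at about 50% in these data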
Cav32 inh: human Cav3.2 channel inhibition, primary screen; AID 449739; 100,000 compounds, 4% hits; B-score at 10 µM; Cav3.2-expressing cells, Fluo-4 calcium fluorescence FDSS; stronger effect = lower value;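 active = single-dose well whose peak fluorescence ratio is a statistical outlier from its plate by either plate-standardised score or position-corrected B-score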
CYP2C9 inhib: human CYP2C9 inhibition; P11712; CYP2C9 Supersomes, luciferin-H conversion, luminescence; 96,000 compounds, 20% hits; inhibition, % at 5 µM; AID 777;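 active = blocking of liver enzyme CYP2C9 beyond about 50% at 5 µM, limit read from the data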
Target sequence (P11712 whole entry, looked up): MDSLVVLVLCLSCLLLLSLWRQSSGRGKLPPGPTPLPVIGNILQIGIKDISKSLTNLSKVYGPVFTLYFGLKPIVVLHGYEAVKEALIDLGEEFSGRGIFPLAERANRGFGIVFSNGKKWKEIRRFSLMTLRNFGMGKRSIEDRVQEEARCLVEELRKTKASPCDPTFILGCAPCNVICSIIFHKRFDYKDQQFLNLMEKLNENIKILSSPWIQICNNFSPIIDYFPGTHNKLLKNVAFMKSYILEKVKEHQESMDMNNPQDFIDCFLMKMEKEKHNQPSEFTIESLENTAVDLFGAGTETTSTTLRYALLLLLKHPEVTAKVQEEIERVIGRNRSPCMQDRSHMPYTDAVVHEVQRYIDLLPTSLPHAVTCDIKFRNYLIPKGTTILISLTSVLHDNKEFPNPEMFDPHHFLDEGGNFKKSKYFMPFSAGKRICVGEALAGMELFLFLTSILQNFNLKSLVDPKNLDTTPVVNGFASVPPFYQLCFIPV
CYP2C19 act: cytochrome P450 2C19 (human) activation. P33261. recombinant CYP2C19, luciferin-H EGE luminescence; stronger effect = higher value; 0 = fully inhibited enzyme, 1 = untreated enzyme. activation factor at 5 µM. 96,000 tested, under 10 active. AID 1025;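 active = activation factor of at least 2 at 5 µM in the primary screen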
CYP2C9 activ: increases human cytochrome P450 2C9 activity; P11712; recombinant CYP2C9, luciferin-H conversion, luminescence; stronger effect = higher value; factor 1 = untreated enzyme, 0 = blocked; activation factor at 5 µM; 96,000 compounds, 1.4% hits; AID 1024;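 active = activation factor of 2 or more for CYP2C9 at a 5 µM dose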
HIV Rev-RRE inh: HIV Rev-RRE protein-RNA interaction inhibition; P05866; Rev peptide-RRE RNA binding, FRET; inhibition, % at 8 µM; 97,000 compounds, 0.79% hits; AID 704;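 active = inhibition above the screen-wide mean plus 3 SD, cut at about 35% in these data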
Target sequence (P05866 whole entry, looked up): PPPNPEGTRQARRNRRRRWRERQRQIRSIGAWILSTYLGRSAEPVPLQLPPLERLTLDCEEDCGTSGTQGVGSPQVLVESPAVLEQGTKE
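Assay system: labelled RRE RNA duplex and labelled Rev peptide / Medium: HEPES pH 7.5 salt buffer with EDTA / Reagent: labelled Rev peptide / Schedule: 5 + 15 min at 25 °C / Signal: FRET, excitation 480 nm, emission 540 nm donor and 671 nm acceptor / Benchmarks: DMSO and neomycin B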
Each line names hits and unclear results; the compound was inactive in the other large screens; [ ] = another dose, or the depositor's remark.

Cc1sc(-c2ccncc2)nc1OC(=O)c1ccccc1	CYP2C19 inhib 99, CYP2C9 inhib 96
O=C(c1cccs1)N(Cc1ccco1)C1CCS(=O)(=O)C1 (stereo unspecified)	CYP2C19 inhib 56
Cc1sc2ncnc(SCC#N)c2c1C	none (no result: HIV Rev-RRE inh)
C=CCOc1ccccc1CN1CCSCC1	CYP2C19 inhib 71.1
COCc1cc(C)nc(Nc2ccc(C)c(C)c2)c1C#N	none
CCOC(=O)N1CCC(NC(=O)C2CCN(S(=O)(=O)c3cnc[nH]3)CC2)CC1	none (no result: HIV Rev-RRE inh)
CSc1nc(SCC(=O)NCc2ccco2)c2c3c(sc2n1)CN(C)CC3	none (no result: CYP2C19 inhib, CYP2C9 inhib, CYP2C19 act, CYP2C9 activ)
COc1cc2c(cc1OC)C(C)N(C(=O)c1cc3n(n1)C(C(F)(F)F)CC(c1ccco1)N3)CC2 (stereo unspecified)	none (no result: CYP2C19 inhib, CYP2C9 inhib, CYP2C19 act, CYP2C9 activ)
CC(C)CCN1C(=O)c2ccc(C(=O)OCn3nnc4ccccc4c3=O)cc2C1=O	none
CCNC(=S)N(Cc1ccc2c(c1)OCO2)C1CC(=O)N(c2ccc(F)cc2)C1=O (stereo unspecified)	CYP2C19 inhib 94, Cav32 inh -7.1, CYP2C9 inhib 71
COC(=O)c1cc(-c2c[nH]c3ccccc23)n[nH]1	CYP2C19 inhib 85.4, CYP2C9 inhib 83.6
COCCNc1oc(COc2cccc(C)c2)nc1C#N	CYP2C19 inhib 57
CCOc1ccccc1NC(=O)C1CCCCN1S(=O)(=O)c1ccc(F)cc1 (stereo unspecified)	CYP2C19 inhib 64, CYP2C9 activ 2.9
O=C1CCC(=O)N1c1nc2n(n1)C(c1ccccc1)C=C(c1ccc(Br)cc1)N2 (stereo unspecified)	CYP2C9 inhib 61, HIV Rev-RRE inh 84[fluorescence artefact?] (no result: Cav32 inh)
COc1cccc(N2CCN(c3c(C#N)c(C(F)(F)F)nn3C)CC2)c1	CYP2C19 inhib 94.1, CYP2C9 inhib 92.5
O=C1CC(c2ccc(F)cc2)Sc2ccccc2N1 (stereo unspecified)	none (no result: CYP2C19 inhib, CYP2C9 inhib, CYP2C19 act, CYP2C9 activ)
N#C/C(=N\Nc1cccc(Cl)c1)C(=O)c1ccccc1	Cav32 inh -9.2, CYP2C9 inhib 63
O=C(Nc1cccc(Cl)c1)ON=C1c2ccccc2-c2ccccc21	CYP2C9 inhib 63
Cc1nnc(SCC(=O)N(Cc2ccccc2)C(C)C)n1-c1ccccc1	none
O=C(CSc1nnc2c(n1)[nH]c1ccccc12)Nc1ccc2c(c1)OCO2	CYP2C9 inhib 64.3
Cc1cccc(OCCCCc2c(C)n[nH]c2C)c1C	CYP2C19 inhib 88, CYP2C9 inhib 74
CCCC(c1nnnn1CCc1ccccc1)N1CCN(C2CCCC2)CC1 (stereo unspecified)	none
COC(=O)CSc1nnc(-c2ccc(S(=O)(=O)N3CCCCC3)cc2)o1	CYP2C9 inhib 64
CS(=O)(=O)N1N=C(c2ccc(Br)cc2)CC1c1cccs1 (stereo unspecified)	CYP2C19 inhib 91.6
Cc1onc(-c2ccccc2)c1C(=O)Nc1ccncc1	CYP2C19 inhib 91.8, CYP2C9 inhib 90.2
c1cncc(CSc2nnc(-c3cccnc3)n2Cc2ccco2)c1	none
O=C(c1ccccc1F)N(Cc1ccccc1)C1CCS(=O)(=O)C1 (stereo unspecified)	none
CCCN(CCC)C(C(=O)Nc1cccc(OC)c1)c1ccccc1 (stereo unspecified)	CYP2C19 inhib 88, CYP2C9 inhib 89 (no result: Cav32 inh)
COC(=O)c1[nH]c2ccc(C)cc2c1NC(=O)CN1CCCc2ccccc21	CYP2C9 inhib 85
c1ccc(CCc2nn3c(Cc4ccccc4)nnc3s2)cc1	CYP2C19 inhib 80.4, CYP2C9 inhib 72.8
Cc1ccc(Cn2cccc(NC(=O)NC3CCCCC3)c2=O)cc1	CYP2C19 inhib 64.8
COc1ccc(C2OC(=O)CC2C(=O)NC2CCCCCC2)cc1OC (stereo unspecified)	none
CCOC(=O)C1=C(c2ccccc2)NC(=O)NC1c1ccc(N(C)C)cc1 (stereo unspecified)	CYP2C19 inhib 80 (no result: HIV Rev-RRE inh)
COCCN1C(=O)c2ccccc2C(C(=O)NCCCN2CCCC2=O)C1c1c[nH]c2ccccc12 (stereo unspecified)	none (no result: CYP2C19 inhib, CYP2C9 inhib, CYP2C19 act, CYP2C9 activ, HIV Rev-RRE inh)
CCOc1ccccc1CNC(=O)c1cc2oc3ccccc3c2n1C	none
CCOc1ccc(-c2nnc3sc(-c4ccccc4OC)nn23)cc1	none (no result: CYP2C19 inhib, Cav32 inh, CYP2C9 inhib, CYP2C19 act, CYP2C9 activ)
CCC(C)[C@H]1CN=C(N)N1CCc1cc(C(F)(F)F)cc(C(F)(F)F)c1 (stereo partly specified)	none (no result: CYP2C19 inhib, CYP2C9 inhib, CYP2C19 act, CYP2C9 activ, HIV Rev-RRE inh)
CS(=O)(=O)Nc1cccc2cccnc12	CYP2C9 activ 2.4
CC1(C)c2[nH]c3ccccc3c2C[C@H]2C(=O)N(Cc3ccc(F)cc3)C(=O)N21	none (no result: CYP2C19 inhib, CYP2C9 inhib, CYP2C19 act, CYP2C9 activ, HIV Rev-RRE inh)
CCCc1nn(-c2cc(Cl)ccc2OC)c2c1C(=O)CC(C)(C)C2	CYP2C19 inhib 63, CYP2C9 inhib 66
CC(=O)N(CC(C)(C)CC=C(C)C)c1ccccc1	CYP2C19 inhib 52 (no result: HIV Rev-RRE inh)
Cc1cc2n(n1)SC(Nc1cc(Cl)ccc1Cl)N2 (stereo unspecified)	none (no result: CYP2C19 inhib, CYP2C9 inhib, CYP2C19 act, CYP2C9 activ)
COc1ccc(Cl)cc1C(=O)Nc1ccccc1N1CCN(C(=O)C(C)C)CC1	CYP2C19 inhib 68, Cav32 inh -4.2, CYP2C9 inhib 68
CCOC(=O)CN1C(=O)N[C@@H](c2ccccc2)C(C(C)=O)=C1C	none (no result: CYP2C19 inhib, CYP2C9 inhib, CYP2C19 act, CYP2C9 activ, HIV Rev-RRE inh)
Oc1ccccc1C(=S)N1CCCCCC1	CYP2C19 inhib 52
Cc1c(NC(=O)C2CC(c3c(F)cccc3Cl)=NO2)c(=O)n(-c2ccccc2)n1C (stereo unspecified)	none
CCC(C)(C)NC(=O)CN(CC1CCCO1)C(=O)CCC(=O)Nc1nccs1 (stereo unspecified)	none
O=C(C1=C[C@@H](c2ccc(C(F)(F)F)cc2)C[C@@H](OCc2ccc(CO)cc2)O1)N1CCN(Cc2ccccc2)CC1	none (no result: CYP2C19 inhib, CYP2C9 inhib, CYP2C19 act, CYP2C9 activ, HIV Rev-RRE inh)
O=C(O)COc1ccccc1C1C2C(=O)N(c3ccccc3)C(=O)C2ON1c1ccccc1 (stereo unspecified)	none (no result: HIV Rev-RRE inh)
CN(C)c1cccc(-c2nnc(SCCCC#N)o2)c1	none
COc1c(N2CCN(C(=S)Nc3ccc(F)cc3)C(C)C2)c(F)cc2c(=O)c(C(=O)O)cn(C3CC3)c12 (stereo unspecified)	Cav32 inh 3.6
CCNC(=O)COC(=O)/C=C/c1ccccc1[N+](=O)[O-]	none
COc1ccc(CN(Cc2cc3cc4c(cc3[nH]c2=O)OCO4)C(=O)NC2CCCCC2)cc1	Cav32 inh -6.7, CYP2C9 inhib 90
O=c1c2c(-c3cccs3)csc2ncn1-c1ccc(Br)cc1	none
Cc1cnn(CCC(=O)NNC(=S)Nc2cccc(Cl)c2)c1	none
Cc1nc(-c2cccnc2)sc1C(N)=O	none (no result: Cav32 inh)
CCOC(=O)C1CCN(C(=O)c2cc3c(-c4ccc(OC)c(OC)c4)nn(C)c3s2)CC1	CYP2C19 inhib 92, CYP2C9 inhib 95
COc1ccc(-c2cc(-c3cccs3)c(C#N)c(SCC(=O)NCc3ccco3)n2)cc1	CYP2C9 inhib 85 (no result: Cav32 inh, HIV Rev-RRE inh)
O=C(C1CC1)N1CCc2cc(S(=O)(=O)NC3CCN(Cc4ccccc4)CC3)ccc21	none (no result: Cav32 inh)
COc1ccc(C(=O)/C=C/Nc2ccc([N+](=O)[O-])cc2C)c(OC)c1	none
COc1ccc(-n2c(-c3ccccc3)cc3c2CCCC3=O)cc1	CYP2C19 inhib 76
COc1cccc(CNc2ncc(Br)cc2Br)c1O	none
C#CCOC(=O)CCC(=O)Nc1cc(OC)nc(OC)n1	none
CC(=O)c1c(C)[nH]c(C(=O)CSc2nc3ccc(C)cc3[nH]2)c1C	CYP2C19 inhib 90, CYP2C9 inhib 94
